Results: ChEMBL document CHEMBL5033990, “Novel Aryl-Substituted Pyrimidones as Inhibitors of 3-Mercaptopyruvate Sulfurtransferase with Antiproliferative Efficacy in Colon Cancer” (J Med Chem, 2021)
pIC50: −log10 of the molar value. One block for each compound: values may come before it. Activity calls are given as the source filed them. No cut-off for these calls is given here.

How the values were obtained:
[1] = Inhibition of recombinant human 3-MST expressed in Escherichia coli assessed as inhibition of H2S generation using 3-MP as substrate preincubated with enzyme for 1 hr followed by incubation with substrate for 1 hr by AzMC probe based fluorescence analysis
Procedure, shortened: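 Same 3-MST/3-MP/AzMC assay, 1 h preincubation then 1 h kinetic read, at 3, 10, 30, 100 and 300 μM (final DMSO 0.3%). Run for compounds inhibiting at least 60% at 100 μM. Three experiments in triplicate. IC50 from nonlinear fit of data taken between min 20 and 40 of the 60 min read.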

CT26 [2] = assay: Antiproliferative activity against mouse CT26 cells assessed as inhibition of cell proliferation measured after 48 hrs by IncuCyte live-cell imaging assay; type: functional, cell-based; details: CT26, 48 h
MC-38 [3] = assay: Antiproliferative activity against mouse MC38 cells assessed as inhibition of cell proliferation measured after 48 hrs by IncuCyte live-cell imaging assay; type: functional, cell-based; details: MC-38, 48 h
CT26 [4] = assay: Antiproliferative activity against mouse CT26 cells assessed as inhibition of cell proliferation measured after 24 hrs by MTT assay; type: functional, cell-based; details: CT26, 24 h
MC-38 [5] = assay: Antiproliferative activity against mouse MC38 cells assessed as inhibition of cell proliferation measured after 24 hrs by MTT assay; type: functional, cell-based; details: MC-38, 24 h
MC-38 [6] = assay: Antitumor activity against mouse MC38 cells xenografed in C57BL/6 mouse assessed as reduction in tumor growth at 20 mg/kg, ip administered daily for 2 weeks by caliper analysis; type: functional, organism-based
[7] = biological target: T1, Cystathionine beta-synthase (Homo sapiens) (UniProt P35520); assay: Inhibition of human full length CBS using L-cysteine and L-homocysteine as substrate at 30 to 300 uM preincubated with enzyme for 1 hr followed by substrate, PLP and SAM addition for 2 hrs by AzMC probe based fluorescence analysis; details: dose 30-300 µM, time 3.0 hrs
T1 sequence (whole entry): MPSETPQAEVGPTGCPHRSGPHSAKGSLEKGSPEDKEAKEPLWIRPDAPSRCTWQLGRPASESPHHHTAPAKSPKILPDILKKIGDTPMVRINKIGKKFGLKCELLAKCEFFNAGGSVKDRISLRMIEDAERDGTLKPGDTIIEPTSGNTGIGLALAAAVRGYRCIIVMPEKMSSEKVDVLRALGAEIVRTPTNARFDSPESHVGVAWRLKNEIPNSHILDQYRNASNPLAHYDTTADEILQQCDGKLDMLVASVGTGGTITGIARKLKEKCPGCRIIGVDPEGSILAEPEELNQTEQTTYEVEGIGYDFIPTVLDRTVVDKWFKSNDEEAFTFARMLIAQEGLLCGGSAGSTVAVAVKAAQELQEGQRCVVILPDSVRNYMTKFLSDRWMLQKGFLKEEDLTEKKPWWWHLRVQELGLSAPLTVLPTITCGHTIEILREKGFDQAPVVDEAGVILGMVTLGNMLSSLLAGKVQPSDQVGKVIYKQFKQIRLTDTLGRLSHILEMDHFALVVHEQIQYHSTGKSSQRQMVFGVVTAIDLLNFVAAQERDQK
Procedure, shortened: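 Human full-length CBS, 0.5 μg/well, preincubated 1 h with compound at 30 or 300 μM. Then added 5 μM PLP, 2 mM L-cysteine, 2 mM L-homocysteine and 500 μM SAM. AzMC fluorescence read kinetically for 2 h at 37 °C. Substrate background subtracted; percent of control, at least three replicates.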

[8] = biological target: Cystathionine gamma-lyase (Homo sapiens) (UniProt P32929); assay: Inhibition of human full length CSE using L-cysteine as substrate at 30 to 300 uM preincubated with enzyme for 1 hr followed by substrate and PLP addition for 2 hrs by AzMC probe based fluorescence analysis; details: dose 30-300 µM, time 3.0 hrs
Cystathionine gamma-lyase (Homo sapiens), sequence (P32929 whole entry): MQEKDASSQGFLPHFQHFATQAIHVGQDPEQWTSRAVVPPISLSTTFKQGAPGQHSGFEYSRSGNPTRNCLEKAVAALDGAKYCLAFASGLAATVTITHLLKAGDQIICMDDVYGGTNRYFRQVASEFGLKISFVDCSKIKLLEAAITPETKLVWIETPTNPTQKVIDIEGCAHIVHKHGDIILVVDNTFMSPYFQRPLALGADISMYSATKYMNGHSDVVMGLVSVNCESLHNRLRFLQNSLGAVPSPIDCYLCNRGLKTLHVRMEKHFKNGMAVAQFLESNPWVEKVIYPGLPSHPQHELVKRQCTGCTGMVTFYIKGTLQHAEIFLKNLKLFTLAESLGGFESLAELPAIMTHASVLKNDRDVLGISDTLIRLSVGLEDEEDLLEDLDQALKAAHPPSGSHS
Procedure, shortened: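 Human full-length CSE, 2 μg/well, preincubated 1 h with compound at 30 or 300 μM. Then added 5 μM PLP and 2 mM L-cysteine. AzMC fluorescence read kinetically for 2 h at 37 °C. Substrate background subtracted; percent of control, at least three replicates.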

CT26 [9] = assay: Inhibition of 3-MST in mouse CT26 cells assessed as inhibition of H2S generation at 300 uM incubated for 4 hrs by AzMC probe based fluorescence analysis; type: cell-based
Procedure, shortened: (§1)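 Cells seeded at 60,000/well in 8-well chambers and allowed to adhere overnight. Exposed to 300 μM compound for 4 h, then supernatant replaced with 1 mM AzMC in HBSS plus glucose for 1 h. Fluorescence imaged by microscopy; mean pixel intensity expressed as percent of control.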

MC38 = assay: Inhibition of 3-MST in mouse MC38 cells assessed as inhibition of H2S generation at 300 uM incubated for 4 hrs by AzMC probe based fluorescence analysis; type: cell-based; procedure, shortened: as §1
Mus musculus = assay: Antitumor activity against mouse MC38 cells xenografed in C57BL/6 mouse assessed as euthanasia rate at 20 mg/kg, ip administered daily for 2 weeks and measured on day 32 (reference value: 75%); type: functional, MC-38; details: time 32 day
[10] = Inhibition of GYY4137-induced H2S release assessed as H2S-induced fluorescence signal at 300 uM measured after 2 hrs by AzMC probe based fluorescence analysis; type: functional; set-up: scale not given: the % may be the effect or the level left
Procedure, shortened: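 H2S scavenging/interference check in 50 mM Tris-HCl pH 8: compound at 300 μM with 100 μM AzMC and 5 mM GYY4137 as nonenzymatic H2S donor. Fluorescence read kinetically for 2 h at 37 °C (ex 365/em 450 nm). Signal loss above 20% flagged as potential scavenger/interferer.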

MC-38 [11] = assay: Antiproliferative activity against mouse MC38 cells assessed as inhibition of cell proliferation upto 300 uM measured after 24 hrs by MTT assay; type: functional, cell-based; details: dose microM <=300, time 24.0 hrs
Procedure, shortened: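 CT26 or MC38 cells in high-glucose DMEM with 10% FBS and penicillin/streptomycin, 37 °C, 5% CO2. Seeded at 10,000 cells/well and treated after 1 h adherence at 3, 10, 30, 100 and 300 μM (final DMSO 0.5%). After 24 h, medium replaced by 2 mg/mL MTT in PBS for 3 h. Formazan dissolved in DMSO, absorbance read at 590 nm minus 690 nm. Expressed as percent of control; three experiments in triplicate.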

Homo sapiens = organism: Homo sapiens; assay: Inhibition of recombinant human 3-MST expressed in Escherichia coli assessed as inhibition of H2S generation using 3-MP as substrate at 100 uM preincubated with enzyme for 1 hr followed by incubation with substrate for 1 hr by AzMC probe based fluorescence analysis; details: time 2.0 hrs
Procedure, shortened: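 Human recombinant 3-MST, 3 μg/well, in 50 mM Tris-HCl pH 8 preincubated 1 h at 37 °C with compound at 100 μM (from 100 mM DMSO stock). Then 2 mM 3-MP (no extra sulfur acceptor) and 10 μM AzMC added. Fluorescence read kinetically 1 h at 37 °C, ex 365/em 450 nm. Percent inhibition, mean of three replicates.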

Structure (SMILES): O=C(CSc1nccc(=O)[nH]1)c1cccc2ccccc12
- pIC50 [1]: 5.14
- pIC50 (CT26 [2]): 3.45
- pIC50 (MC-38 [3]): 3.72
- pIC50 (CT26 [4]): 3.45
- pIC50 (MC-38 [5]): 3.44
- Activity (MC-38 [6]): Active
- inhibition [7]: inactive
- inhibition [8]: inactive
- inhibition (CT26 [9]): Active
- inhibition (MC38): Active
- Activity (Mus musculus): 33%

Structure (SMILES): Cc1cc(=O)[nH]c(SCC(=O)c2ccc3ccccc3c2)n1
- pIC50 [1]: 4.65

Structure (SMILES): Cc1cc(=O)[nH]c(SCC(=O)c2cc(O)cc(O)c2)n1
- pIC50 [1]: 4.63
- pIC50 (CT26 [2]): < 3.00
- pIC50 (MC-38 [3]): < 3.00
- pIC50 (CT26 [4]): < 3.00
- pIC50 (MC-38 [5]): < 3.00
- inhibition [7]: inactive
- inhibition [8]: inactive
- inhibition (CT26 [9]): Active
- inhibition (MC38): Active
- Activity (MC-38 [11]): inactive

Structure (SMILES): O=C(CSc1nccc(=O)[nH]1)c1ccc(O)c(Cl)c1
- pIC50 [1]: 4.73
- Activity [10]: < 80%

Structure (SMILES): Nc1c(Cl)cc(C(=O)CSc2nccc(=O)[nH]2)cc1Cl
- pIC50 [1]: 5.18
- Activity [10]: < 80%

Structure (SMILES): Cc1cc(=O)[nH]c(SCC(=O)c2ccc3ncccc3c2)n1
- pIC50 [1]: 4.79
- inhibition [8]: Active

Structure (SMILES): Cc1cc(=O)[nH]c(SCC(=O)c2ccc(O)c(I)c2)n1
- pIC50 [1]: 4.77
- Activity [10]: < 80%

Structure (SMILES): Cc1cc(=O)[nH]c(SCC(=O)c2ccc(F)c3ccccc23)n1
- pIC50 [1]: 4.44

Structure (SMILES): CC(=O)Nc1ccc(C(=O)CSc2nc(C)cc(O)n2)cc1
- pIC50 [1]: 5.00
- pIC50 (CT26 [2]): < 3.00
- pIC50 (MC-38 [3]): < 3.00
- pIC50 (CT26 [4]): < 3.00
- pIC50 (MC-38 [5]): < 3.00
- inhibition [7]: inactive
- inhibition [8]: inactive
- inhibition (CT26 [9]): Active
- inhibition (MC38): Active
- Activity (MC-38 [11]): inactive

Structure (SMILES): O=C(CSc1nccc(=O)[nH]1)c1cc(Cl)c(O)c(Cl)c1
- pIC50 [1]: 4.92
- Activity [10]: < 80%

Structure (SMILES): O=C(CSc1nccc(=O)[nH]1)c1ccc(O)c(F)c1
- pIC50 [1]: 4.67
- Activity [10]: < 80%

Structure (SMILES): NC(=O)c1cc(C(=O)CSc2nccc(=O)[nH]2)ccc1O
- pIC50 [1]: 4.69
- Activity [10]: < 80%

Structure (SMILES): Cc1cc(=O)[nH]c(SCC(=O)c2cc(Cl)c(O)c(Cl)c2)n1
- pIC50 [1]: 4.87
- Activity [10]: < 80%

Structure (SMILES): Cc1cc(=O)[nH]c(SCC(=O)c2ccc3c(c2)OCO3)n1
- pIC50 [1]: 4.71
- pIC50 (CT26 [2]): 3.28
- pIC50 (MC-38 [3]): 3.11
- pIC50 (CT26 [4]): 3.30
- pIC50 (MC-38 [5]): 3.44
- inhibition [7]: inactive
- inhibition [8]: inactive
- inhibition (CT26 [9]): Active
- inhibition (MC38): Active
- Activity (MC-38 [11]): inactive

The remaining compounds from weak to strong by pIC50 [1], led by results:

- pIC50 [1]: 4.47
Structure (SMILES): O=C(CSc1nccc(=O)[nH]1)c1cc(O)cc(O)c1
- Activity [10]: < 80%

- pIC50 [1]: 4.50
Structure (SMILES): O=C(CSc1nccc(=O)[nH]1)c1ccc(F)c2ccccc12

- pIC50 [1]: 4.55
- pIC50 (CT26 [2]): 3.82
- pIC50 (CT26 [4]): 3.70
- inhibition [7]: inactive
- inhibition [8]: inactive
Structure (SMILES): O=C(CSc1nccc(=O)[nH]1)c1ccc2ccccc2c1
- pIC50 (MC-38 [3]): 3.82
- pIC50 (MC-38 [5]): 3.47
- inhibition (CT26 [9]): Active
- inhibition (MC38): Active

- pIC50 [1]: 4.55
Structure (SMILES): Cc1cc(=O)[nH]c(SCC(=O)c2ccc(O)c(F)c2)n1
- Activity [10]: < 80%

- pIC50 [1]: 4.60
Structure (SMILES): Cc1cc(=O)[nH]c(SCC(=O)c2ccc(O)c(Cl)c2)n1
- Activity [10]: < 80%

- pIC50 [1]: 4.67
Structure (SMILES): Cc1cc(=O)[nH]c(SCC(=O)c2ccc(O)c(C(N)=O)c2)n1
- Activity [10]: < 80%

- pIC50 [1]: 4.72
Structure (SMILES): O=C(CSc1nccc(=O)[nH]1)c1ccc(O)c(O)c1
- Activity [10]: < 80%

- pIC50 [1]: 4.81
- pIC50 (CT26 [2]): 3.68
- pIC50 (CT26 [4]): 3.61
- inhibition (Homo sapiens): 68%
Structure (SMILES): Cc1cc(=O)[nH]c(SCC(=O)c2cccc3ccccc23)n1
- pIC50 (MC-38 [3]): 4.00
- pIC50 (MC-38 [5]): 3.66
- Activity (MC-38 [6]): inactive
- inhibition (CT26 [9]): Active
- inhibition (MC38): Active
- Activity (Mus musculus): 67%

- pIC50 [1]: 4.81
Structure (SMILES): Cc1cc(O)nc(SCC(=O)c2ccc(O)c(O)c2)n1
- Activity [10]: < 80%

- pIC50 [1]: 4.81
Structure (SMILES): O=C(CSc1nccc(=O)[nH]1)c1ccc2ncccc2c1
- Activity [10]: < 80%

- pIC50 [1]: 4.84
- pIC50 (CT26 [2]): < 3.00
- pIC50 (CT26 [4]): 3.32
- inhibition [7]: inactive
- inhibition [8]: inactive
Structure (SMILES): CC(=O)Nc1ccc(C(=O)CSc2nccc(O)n2)cc1
- pIC50 (MC-38 [3]): < 3.00
- pIC50 (MC-38 [5]): < 3.00
- inhibition (CT26 [9]): Active
- inhibition (MC38): Active
- Activity (MC-38 [11]): inactive

- pIC50 [1]: 4.85
Structure (SMILES): O=C(CSc1nccc(=O)[nH]1)c1ccc(O)c(I)c1
- Activity [10]: < 80%

- pIC50 [1]: 4.89
- inhibition [8]: Active
Structure (SMILES): O=C(CSc1nccc(=O)[nH]1)c1ccc(O)cc1

- pIC50 [1]: 4.97
Structure (SMILES): Cc1cc(O)nc(SCC(=O)c2ccc(O)cc2)n1
- Activity [10]: < 80%

- pIC50 [1]: 5.48
Structure (SMILES): Cc1cc(=O)[nH]c(SCC(=O)c2ccc(O)c3ccccc23)n1
- Activity [10]: < 80%
